Assay results from ChEMBL document CHEMBL4513216, “Probing the Open Global Health Chemical Diversity Library for Multistage-Active Starting Points for Next-Generation Antimalarials” (ACS Infect Dis, 2020).

Test: Toxicity liver stage against HepG2, at 10uM
Format: cell-based
Design: test concentration 10 uM, cell line HepG2-A16-CD81EGFP
Settings: human, HepG2-A16-CD81EGFP cells; read-out: INHIBITION
Summary of the method: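 Uninfected HepG2-A16-CD81EGFP cells, 3 × 10^3 per well, 1536-well, plated on prespotted compound at 10 μM final, parasite-free screening media added to match infected plates; puromycin 10 μM positive, DMSO 0.5% negative; run in parallel with 48 h PbLuc assay at 37 °C, 5% CO2; viability by CellTiter-Glo luminescence, normalized to controls.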

| Compound | cytotoxicity at 10 µM [%] |
| --- | --- |
| CC1CCc2c(c3ccccc3[nH]c2=O)O1 (stereo unspecified) | -8.41 |
| O=C1N[C@@H]2CCN(C(=O)C3CCCC3)[C@@H]2C(=O)N1c1ccc(F)cc1 | -1.1 |
| Cc1cc(C(=O)Nc2nc3c(s2)CN(S(=O)(=O)C2CC2)CC3)c(C)o1 | 22.7 |
| CC(=O)OC1CN(c2nc3c(Cl)cccc3s2)C1 | -0.745 |
| CCN1CCC2(CN(C(C)=O)CC23CCN(C(=O)N(C)C)CC3)C1=O (stereo unspecified) | 4.88 |
| CC(=O)N1CCC2(CCCN(S(=O)(=O)c3ccccc3)C2)C1 (stereo unspecified) | 0.169 |
| Cc1ccc2c(c1)C1(CCNCC1)CC2N1CCOCC1 (stereo unspecified) | -134 |
| CCc1cnc(NC2CCc3c(ccc(=O)n3C)C2)nc1 (stereo unspecified) | -125 |
| CCN(CC)Cc1nc2c(o1)CN(C(=O)c1ccc3ncccc3c1)C2 | 6.01 |
| CC(=O)N1CC2(CCN(C(=O)CO)CC2)c2cc(C)ccc21 | 9.37 |
| CC(=O)N1CCO[C@@H]2CN(C(=O)c3ccc4ccccc4c3)CC[C@@H]2C1 | 1.35 |
| COCC1c2nnn(CC3CC3)c2CCN1C(=O)c1cccn1C (stereo unspecified) | -133 |
| CS(=O)(=O)N[C@@H]1CN(Cc2ccccc2)C[C@@H]2CCCO[C@@H]21 | 2.58 |
| O=C(c1cnccn1)N1CCN2C[C@H](OCC3CC3)C[C@H]2C1 | 2.92 |
| NC(=O)c1c(NC(=O)C2CCCO2)sc2c1CCc1ccccc1-2 (stereo unspecified) | 0.794 |
| Cc1c(C2CC(=O)Nc3c2cnn3C(C)(C)C)cnn1C (stereo unspecified) | -2.89 |
| Cn1cc(CN2CC[C@H]3OCC[C@@H](C(=O)N4CCCCO4)[C@@H]3C2)cn1 | -2.1 |
| CSc1nc2ccsc2c(=O)n1CC(=O)NC1CCCC1 | 0.297 |
| Cc1noc(C)c1-c1cccc(C2CCCNC2)n1 (stereo unspecified) | -12.3 |
| Cc1noc(C)c1-c1nc(NCCN(C)C)ncc1-c1cnccn1 | -9.03 |
| Cc1nc(C)c(C(=O)N2CCC(O)(Cn3ccc4ccncc43)CC2)s1 | -21.7 |
| COCCN1CCCC(CCCc2ccccn2)(C(N)=O)C1 (stereo unspecified) | -16 |
| COc1ccc(C)cc1C1(CNc2cncc(Cl)n2)CCOCC1 | 7.07 |

| Compound | cytotoxicity at 10 µM [%] |
| --- | --- |
| CC(C)COCCC(=O)Nc1cc(-n2nnnc2C2CC2)ccc1F | 7.57 |
| O=C(NCc1nnc2n1CCC2)c1cccc(Br)c1 | -0.115 |
| CC(C)c1nsc(N2CCn3c(nnc3-c3ccccc3)C2)n1 | -13.9 |
| CN(C)Cc1ccc(C(N)=O)cc1NC(=O)c1cccc(C#N)c1 | 1.12 |
| O=S(=O)(NCCCn1cncn1)c1ccc2c(c1)CCC2 | 3.03 |
| Cc1ccc2cccc(C(=O)NCCOCC3CC3)c2n1 | -20.3 |
| COC(=O)c1cccc(S(=O)(=O)NCC(c2ccco2)N2CCCC2)c1 (stereo unspecified) | -1.74 |
| CC(C)(C)c1noc(CCCC(=O)N2CCNC(=O)C2)n1 | -4.28 |
| NC(=O)NC1CCN(Cc2ccc3c(c2)CCC3)CC1 | -3.19 |
| O=C1CN(C(=O)c2cc3ccc(Br)cc3[nH]2)CCN1 | 0.549 |
| O=C(CNC(=O)C1CC1)NCc1ccc(Cl)s1 | -3.12 |
| Cc1sc(-c2ccco2)nc1C(=O)N(CC(N)=O)C1CCCC1 | -2.64 |
| O=C(NCCN1CCOCC1)c1cc(-c2ccccc2Cl)[nH]n1 | -4.02 |
| Cc1cc(C)n(CC2CCCN2CC(=O)Nc2nnc(C)s2)n1 (stereo unspecified) | 5.29 |
| Cn1c(C(=O)N2CCC(CC(N)=O)CC2)c(Cl)c2ccccc21 | 18.7 |
| CC(NC(=O)N(C)Cc1ccsc1)c1nncn1C (stereo unspecified) | -4.02 |
| COc1ccc(CC(=O)NCCNS(=O)(=O)c2ccc(C)cc2)cc1 | -143 |
| CC(C)OCCC(=O)Nc1c(-c2ccc(F)cc2)ncn1C | -3.41 |
| Cc1[nH]c(=O)sc1S(=O)(=O)N1CCCC1C(=O)NCc1ccsc1 (stereo unspecified) | 2.78 |
| Cc1cc(N2CCCCC2Cn2nc(C)cc2C)n2ncnc2n1 (stereo unspecified) | -1.38 |
| COCCc1noc(CN2CCCc3cccc(OC)c32)n1 | 5.52 |
| CC(Sc1n[nH]c(-c2ccc3c(c2)CCC3)n1)C(N)=O (stereo unspecified) | -0.665 |
| CC(C)c1nccn1CCC(=O)N1CCCC1c1cccn1C (stereo unspecified) | -6.66 |

| Compound | cytotoxicity at 10 µM [%] |
| --- | --- |
| COC(=O)c1ccc(CNC(C)c2ccc(S(C)(=O)=O)cc2)cc1 (stereo unspecified) | 5.21 |
| CCCNC(=O)c1[nH]nc(C2CC2)c1Br | -0.587 |
| CN1CC(C(=O)NCCc2ccc(Br)cc2F)CC1=O (stereo unspecified) | 2.43 |
| COCC(=O)N1CCC(Nc2ccnc3ccc(Cl)cc23)CC1 | 5.78 |
| Cc1nc(COc2ccc(S(=O)(=O)N(C)C)cc2)sc1C | -1.13 |
| Cc1nc2ccccc2n1CCNCc1cccc(O)c1 | -3.89 |
| CN(CC1CC1)C(=O)Cc1csc(-c2ncccn2)n1 | 4.56 |
| COc1ncccc1NC(=O)N1CCC(CN2CCOCC2)CC1 | -6.78 |
| CSCC(C)(O)CNC(=O)c1ccc(Br)cc1F (stereo unspecified) | 0.537 |
| Cn1cc(CN(Cc2ccccc2)CC(O)c2cccs2)cn1 (stereo unspecified) | -8.59 |
| O=C(CC1COCCN1)N1CCC2(CCc3ccccc32)CC1 (stereo unspecified) | -148 |
| CC(C)Cc1cn(C2CCN(C(C)CCn3cccn3)CC2)nn1 (stereo unspecified) | -1.8 |
| COc1ccc(-n2cc(CCO)cn2)cc1C | -12.4 |
| CCN(C)C[C@@H]1CN(Cc2cnc3c(S(C)(=O)=O)cnn3c2)C[C@@H]1CO | -4.99 |
| C[C@@H]1CN(C(=O)CCc2cnn(C)c2)CC[C@@]1(O)C1CCOCC1 | -0.872 |
| CC1(c2ccccc2)CCC(=O)N(CCN2CCCOC2=O)C1 (stereo unspecified) | -3.99 |
| COCCCC1(CO)CCCN(Cc2ccc(F)c(OC)c2)C1 (stereo unspecified) | -142 |
| Cn1cc(CN(C/C=C/c2ccccc2)C2CC2)cn1 | -10.1 |
| COCCN1CCN(C(=O)c2ccc(C)cc2F)[C@H]2CS(=O)(=O)C[C@H]21 | -11.4 |
| CC(C)SCC(=O)N1CCCn2nc(C(=O)Nc3ccccc3)cc2C1 | 3.19 |
| CCC(CC)n1nc(C)cc1NC(=O)C1CCCO1 (stereo unspecified) | -0.951 |
| CCCNC(=O)N1CCc2ccc(S(=O)(=O)N3CCCC3)cc2C1 | -12.3 |
| COc1cccc(OCc2cc(C(=O)N3CC(O)C3)n[nH]2)c1 | 2.81 |

| Compound | cytotoxicity at 10 µM [%] |
| --- | --- |
| Cc1nn(C)c2ncnc(NCc3nncn3C3CCCCC3)c12 | -10.2 |
| O=C(c1cccs1)N1CC(Oc2ccccc2Cl)C1 | 6.89 |
| COc1cccc(OC2CN(C(=O)c3c(C)noc3C)C2)c1 | 7.79 |
| Cc1nc2c(c(=O)n1C)CN(C(=O)C1CCCN(C3CCCC3)C1)C2 (stereo unspecified) | -8.67 |
| Cc1cccc(C(C(=O)NCCCc2ccccn2)N(C)C)c1 (stereo unspecified) | -7.16 |
| OCC1(O)CCN(Cc2ccc(-c3cc[nH]n3)s2)CC1 | -135 |
| COc1ccc(OC)c(NC(=O)c2cc3c([nH]c2=O)CCCC3=O)c1 | -0.607 |
| COc1ccc(-c2ccccc2CN)c(OC)c1 | 7.35 |
| Cc1nnc2ccc(N3CCN(CCc4ccccn4)CC3)nn12 | -8.76 |
| COC(=O)CNC(=O)c1sc(-c2ccc(Cl)s2)nc1C | -5.63 |
| Cc1ccc(CCC(=O)N2CCOCC2c2ncon2)c(C)c1 (stereo unspecified) | -6.76 |
| N#Cc1ccc(CS(=O)(=O)NC(=O)COc2ccc3c(c2)CCC3)cc1 | 1.13 |
| COc1cccc(-n2nnc(C(=O)N3CCCC(C)C3)c2C)c1 (stereo unspecified) | -5.33 |
| CCn1nc2c(cc1=O)CN(Cc1nc(-c3cccnc3)no1)CC2 | -5.86 |
| Fc1ccccc1-c1nc(CNCCn2cccn2)cs1 | -9.53 |
| c1ncn(CC2CCCCN2Cc2csc(-c3ccsc3)n2)n1 (stereo unspecified) | -2.48 |
| Cc1nc(CSCCC(=O)NCc2ccc(N(C)C)cc2)cs1 | -14.2 |
| COc1ccccc1CNC(=O)N1CCN(Cc2cc(C)on2)CC1 | -9.07 |
| COCCOc1cc(C)ccc1NC(=O)N(C)Cc1cnn(C)c1 | -9.5 |
| CCOc1ccc(C(=O)N2CCCC(n3ccnc3C)C2)cc1OC (stereo unspecified) | -6.7 |
| COCCc1noc(CN2CC(n3nc(C)cc3C)C2)n1 | -1.76 |
| c1cnn(CCN2CCOC(Cn3cccn3)C2)c1 (stereo unspecified) | -10.3 |
| CCN(Cc1ccc(F)c(F)c1)Cc1nc2c(cnn2C)c(=O)[nH]1 | -4.18 |

| Compound | cytotoxicity at 10 µM [%] |
| --- | --- |
| CCn1cc(CN2CCCN(C(=O)c3ccccc3C)CC2)cn1 | -5.65 |
| COc1c(C2CCCN2C(=O)c2ccc(N(C)C)nn2)c(C)nn1C (stereo unspecified) | -13.7 |
| Cc1nc(C)c(C(=O)N2CCCN(Cc3cnn(C)c3)CC2)s1 | -9.58 |
| O=C(c1ccccn1)N1CCCN(Cc2nnc(C3CC3)o2)CC1 | 5.25 |
| CC(C)(C)c1cc(C(=O)NCCn2nc3ccccn3c2=O)[nH]n1 | -29.5 |
| CC(C)(C)c1cn2nc(N3CCCCC3Cn3cncn3)sc2n1 (stereo unspecified) | -4.61 |
| COCCNC(=O)[C@H]1C[C@@H]2CCN(c3ncccn3)C[C@H]2O1 | -17.1 |
| Cc1occc1C(=O)N1CCC2(CCCN(Cc3nccs3)C2)C1 (stereo unspecified) | -3.32 |
| Fc1ccc(COCC2CCN(Cc3ccccn3)CC2)cc1 | -2.67 |
| Cc1nc(CO[C@@H]2CN(Cc3nccs3)[C@@H]3COC[C@@H]32)cs1 | -3.03 |
| Cc1ccc2c(c1)C(N(C)C)CC21CCN(CCO)CC1 (stereo unspecified) | 3.62 |
| O=C(c1ccccn1)N1CCC2(CC1)C(=O)Nc1ccccc12 | -145 |
| CCN1CCOCC2(CCCN(C(=O)c3ccccc3F)C2)C1 (stereo unspecified) | -4.9 |
| Clc1ccccc1OCCc1cc(C2CCNC2)n[nH]1 (stereo unspecified) | -32.9 |
| O=C(c1ccccn1)N1CC[C@H]2[C@H]1CCN2S(=O)(=O)C1CC1 | -123 |
| CN(C)CCN1CCO[C@H]2CN(Cc3cnn(C)c3)C[C@H]21 | 1.82 |
| O=C1Nc2ccccc2C12CCN(Cc1nccs1)CC2 | -0.243 |
| c1ccc(N2CCC3(CCCN(c4ncccn4)C3)C2)nc1 (stereo unspecified) | -133 |
| Cc1noc(C)c1CN1C(=O)[C@@H]2CC[C@H]1CN(Cc1cscn1)C2 | 0.854 |
